The source of these data is ChEMBL document CHEMBL4396965.

Tested on in one assay: not listed separately
Kind of assay: (§1) Antiviral activity against Influenza A virus (H1N1) harboring PR8-GLuc infected in human A549 cells assessed as reduction in virus-induced cytopathic effect treated post viral infection for 1 hr by luciferase reporter gene assay. As to conditions: A549, 1 h. In kind it is functional, cell-based, H1N1 subtype. In short, it runs like this: (§2)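 A549 cells seeded 40,000/well, incubated overnight 37 °C 5% CO2, then infected with PR8-GLuc (H1N1) at 0.1 MOI for 1 h; unbound virus removed by two acidic (PBS pH 2.2) and three neutral (PBS pH 7.4) washes. Initial screen at one concentration below maximum non-toxic concentration; those reaching 50% inhibition retested in dose response for EC50 and EC90.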
(Protection from cytopathic effect is a common read-out in antiviral testing.)
Regarding `O=C(O)[C@H]1C2C=CC(CC2)[C@@H]1Nc1nc(-c2n[nH]c3ncc(F)cc23)ncc1F` (stereo partly drawn), the EC50 stood at 16 nM.
The same measure, in the same setting: the same measure for `O=C(O)[C@H]1C2C=CC(CC2)[C@@H]1Nc1cc2nncn2c(-c2c[nH]c3ncc(F)cc23)n1` (stereo partly drawn): 680 nM; for `O=C(O)[C@H]1C2CCC(CC2)[C@@H]1Nc1nc(-c2c[nH]c3ncc(F)cc23)ncc1F` [PIMODIVIR]: 4 nM; for `Cn1cnc2c(N[C@H]3C4C=CC(CC4)[C@@H]3C(=O)O)nc(-c3c[nH]c4ncc(F)cc34)nc21` (stereo partly drawn): 400 nM.
Same read-out and setting: the same measure for `O=C(O)[C@H]1C2CCC(C3CC32)[C@@H]1Nc1nc(-c2c[nH]c3ncc(F)cc23)ncc1F` (stereo partly drawn): 50 nM.
On the same count and under the same terms, the same measure for `O=C(O)[C@H]1C2C=CC(CC2)[C@@H]1c1nnc2c(F)cnc(-c3c[nH]c4ncc(F)cc34)n12` (stereo partly drawn): > 40000 nM; for `O=C(O)[C@H]1C2C=CC(CC2)[C@@H]1Nc1nc2cnc(-c3c[nH]c4ncc(F)cc34)nc2s1` (stereo partly drawn): > 100000 nM.
Turning to `O=C(O)[C@H]1C2C=CC(C2)[C@@H]1Nc1nc(-c2c[nH]c3ncc(F)cc23)ncc1F` (stereo partly drawn), the concentration giving a half-maximal response (EC50) came to 50 nM.
The same measure, in the same setting: the same measure for `Cc1cc2nc(-c3c[nH]c4ncc(F)cc34)nc(N[C@H]3C4C=CC(CC4)[C@@H]3C(=O)O)c2s1` (stereo partly drawn): 27 nM.
Still for that read-out and setting: next, `O=C(O)[C@H]1C2C=CC(CC2)[C@@H]1Nc1nc(-c2n[nH]c3ncc(F)cc23)nc2ccsc12` (stereo partly drawn): 42 nM.
Same read-out and setting: next, `O=C(O)C12CC3CC(CC(Nc4nc(-c5c[nH]c6ncc(F)cc56)ncc4F)(C3)C1)C2`: 950 nM; `Cc1csc2c(N[C@H]3C4C=CC(CC4)[C@@H]3C(=O)O)nc(-c3c[nH]c4ncc(F)cc34)nc12` (stereo partly drawn): 29 nM; `O=C(O)[C@H]1C2C=CC(CC2)[C@@H]1Nc1nc(-c2c[nH]c3ncc(F)cc23)nc2sccc12` (stereo partly drawn): 6.5 nM.
For the compound `O=C(O)[C@H]1C2C=CC(CC2)[C@@H]1Nc1nc(-c2n[nH]c3ncc(F)cc23)nc2sccc12` (stereo partly drawn), the EC50 was 12 nM.
The same measure, in the same setting: the same measure for `O=C(O)[C@H]1C2C=CC(CC2)[C@@H]1Nc1nc(-c2c[nH]c3ncc(F)cc23)nc2ccsc12` (stereo partly drawn): 17 nM; for `Cn1cnc2nc(-c3c[nH]c4ncc(F)cc34)nc(N[C@H]3C4C=CC(CC4)[C@@H]3C(=O)O)c21` (stereo partly drawn): > 10000 nM.
Same read-out and setting: next, `O=C(O)[C@H]1C2C=CC(CC2)[C@@H]1Nc1nc(-c2c[nH]c3ncc(F)cc23)ncc1F` (stereo partly drawn): 7 nM.

The next assay concerns H1N1 subtype. Described as §1. It is filed as functional, cell-based.
Conditions: not given
In short, it runs like this: as §2
For `O=C(O)[C@H]1C2CCC(CC2)[C@@H]1Nc1nc(-c2c[nH]c3ncc(F)cc23)ncc1F` [PIMODIVIR], the EC90 stood at 27 nM.

In general, EC50 refers to the concentration that produces a half-maximal response. By EC90 is commonly meant the concentration at which the effect reaches the 90% level.
